# In the RNAGym collection of RNA variant scans (doi:10.1126/science.aae0568):
# Variants at the floor of the assay were thinned out.
# B1: tRNA (parent)
# chain: GUUCCGUUGGCGUAAUGGUAACGCGUCUCCCUCCUAAGGAGAAGACUGCGGGUUCGAGUCCCGUACGGAACG
# Variants of: B1
# Assay: yeast fitness relative to wild type (ratio to wild type); higher = fitter; tRNA-Arg(CCU), competitive growth, 37 C, YPD
# In short: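 Changes in genotype frequencies gave Darwinian fitness relative to wild type. Frequencies were read by 100-nucleotide paired-end sequencing of gene amplicons before and after pooled Saccharomyces cerevisiae strains, carrying tRNA-Arg(CCU) gene variants at the native locus, were competed in YPD at 37°C for 24 hours in six replicates. A genotype was kept only with ≥ 100 starting reads, and estimates < 0.5 were set to 0.5.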
row,Variant,yeast fitness
1,GUUCCGUUGGCGAAAUGGUAACGCGUCUCCCUCCUAAGGAGAAGGCUGCGGGUUCGAGUCCCGUACUGAACG [U13A A45G G67U],0.629
2,GUUCCGUUGGCGAAAUGGUAACGCGUCUCCCUCCUAAGGAGGAGACAGCGGGUUCGAGUCCCGUACGGAACG [U13A A42G U47A],0.542
3,GUUCCGUUGGCGAAAUGGUAACGUGUCUCCCUCCUAAGGAGAAGACUGCGGGUUCGAGCCCCGUACGGAACG [U13A C24U U59C],0.55
4,GUUCCGUUGGCGAAAUGGUAACGCGUCUCCCUCCUAAGGGGGAGACUGCGGGUUCGAGUCCCGUACGGAACG [U13A A40G A42G],≤ 0.5
5,GUUCCGUUGGCGAAAUGGUAACGCGUCUCCCUCCUACGGAGAAGACUGCGGGUUCAAGUCCCGUACGGAACG [U13A A37C G56A],≤ 0.5
6,GUUCCGUUGGCGAAAUGGUAAGGGGUCUCCCUCCUUAGGCGAAGACUGCGCGUUCGAGUCCCGUACGGAACG [U13A C22G C24G A36U A40C G51C],0.548
7,GUUCCGUUGGCGAAAUGGUAACGCGUGUCCCUCCUAAGGGCAAGACUGCGGGUUCGAGUCCCGUACGGUACG [U13A C27G A40G G41C A69U],1.07
8,GUUCCGUUGGCGAAAUGGUAACGUGUCUCACUCCUAAGGAGAAGACUGCGGGUUCGAGUUCCGUACGGAACG [U13A C24U C30A C60U],≤ 0.5
9,GUUCCGUUGGCGAAAUGGUAACGCGUCUCCCUCCUAGGGACAAGACUGCGGGUUCGAGUCCCGUACGGAACG [U13A A37G G41C],≤ 0.5
10,GUUCCGUUGGCGAAAUGGUAAUGCGUCUCCCUCCUAAGGAGAAGACUGCGAGUUCGAGUCCGCUAGGGUACG [U13A C22U G51A C62G G63C C66G A69U],≤ 0.5
11,GUUCCGUUGGCGAAAUGGUAACGCGUCUCCCUCCUAAGGAGCAGACUGCGGGUUCGAGUCCCGUACGGAUCG [U13A A42C A70U],0.671
12,GUUCCGUUGGCGAAAUGGUAACGCGUCUCCCUCCUAAGGAGUAGACUGCGGGUUCGAGUCCCGUACGGAACG [U13A A42U],1.03
13,GUUCCGUUGGCGAAAUGGUAACGCGUGUCCCUCCUAAGGAGUAGACUGCGGGUUCGCGUCCCGUACGGAACG [U13A C27G A42U A57C],≤ 0.5
14,GUUCCGUUGGCGAAAUGGUAUGGCGUCUCCAUCCUAAGGAGAAGACUGCAGGUUCGAGUCCCGUACGGAACG [U13A A21U C22G C31A G50A],≤ 0.5
15,GUUCCGUUGGCGAAAUGGUAACGCGUCUCCCUCCUAAGGAGAAGACUGCGGGUUCGAGUCCCGUGCGGAACG [U13A A65G],1.04
16,GUUCCGUUGGCGAAAUGGUAACGCGUCUCCCUCCUAAGGAGAAGACUGCGGGUUCGAGUCCCGUCCGGAACG [U13A A65C],0.79
17,GUUCCGUUGGCGAAAUGGUAACGCGUGUCCCUCCUAAGGAGAAGCCUGCGGGUUCGAGUCCCGUACGGAACG [U13A C27G A45C],0.743
18,GUUCCGUUGGCGAAAUGGUAACGCGUGUCCCUCCUAAGGGCAAGACUGCGGGUUCGAGUCCCGUACGGAACG [U13A C27G A40G G41C],0.741
19,GUUCCGUUGGCGAAAUGGUAAGGCCUUUCGCUCCUAAGGAGAAGACUGCGGGUUAGAGUCCCGUACGGUACG [U13A C22G G25C C27U C30G C55A A69U],0.572

row,Variant,yeast fitness
1,GUUCCGUUGGCGAAAUGGUAACGAGUCUCCCUCCUAAGGAGAAGACUGCGGGUUCGAGUCACGUACGGUACG [U13A C24A C61A A69U],0.505
2,GUUCCGUUGGCGAAAUGGUAACGCGUCUCCCUCCUAAGGUGAAGACUGCGGGUUCGAGUCCCGUACGGAACG [U13A A40U],0.99
3,GUUCCGUUGGCGAAAUGGUAACGCGUCUCCCUCCUAAGGGGACGACUGCAGGUUCGAGUCCCGUACCGAACG [U13A A40G A43C G50A G67C],≤ 0.5
4,GUUCCGUUGGCGAAAUGGUAACGCGUCUCCCUCCUAAGGAGAAGCCUACGGGUUCGAGUCCCGUACGGAACG [U13A A45C G48A],1.26
5,GUUCCGUUGGCGAAAUGGUAAAGCGUCUCCCUCCUAAGGAGAAGACUGCGGGUUCGAGUCCCGUGCGGAACG [U13A C22A A65G],1.06
6,GUUCCGUUGGCGAAAUGGUAACGCGUCUCCCUCCUAAGGAGACGACUGCGGGUUCGCGUCCCGUACGGAACG [U13A A43C A57C],≤ 0.5
7,GUUCCGUUGGCGAAAUGGUAACGUGUCUCCCUCCUAAGGAUAAGACCGCGGGUUCGAGUCCCGUACGGAACG [U13A C24U G41U U47C],≤ 0.5
8,GUUCCGUUGGCGAAAUGGUAACGCGUCUCCCUCCUAAGGAGAAGACUGCGGGUUCGCGUCCCGUAGGGAACG [U13A A57C C66G],≤ 0.5
9,GUUCCGUUGGCGAAAUGGUAGCGCGUCUCCCUCCUAAGGAGAAGACUGCGGGUUCGUGUCCCGUACGGAACG [U13A A21G A57U],0.597
10,GUUCCGUUGGCGAAAUGGUAAGGCGUCUGCCUCCUAAGGUGAAGACUGCGGGUCCGAGUCGCGUACGGAACG [U13A C22G C29G A40U U54C C61G],≤ 0.5
11,GUUCCGUUGGCGAAAUGGUAACGCGUCUCCCUCCUAAGGAGAAGGCUGCCGGUUCGAGUACCGUACGGCACG [U13A A45G G50C C60A A69C],0.821
12,GUUCCGUUGGCGAAAUGGUAACGCGUCUCCCUCCUAAGGAGCAGACUGCGGGUUCGAGUCCAGUACGGAACG [U13A A42C C62A],0.57
13,GUUCCGUUGGCGAAAUGGUAACGCGUCUCCCUCCUAAGGAGAGGACUGCGGGGUCGAGUCCCGUACGGAACG [U13A A43G U53G],≤ 0.5
14,GUUCCGUUGGCGAAAUGGUAACGUGUCUCCCUCCUAAGGAGAAGACUGCGGGUUAGACUCCCGUACGGAACG [U13A C24U C55A G58C],≤ 0.5
15,GUUCCGUUGGCGAAAUGGUAUGGCGUCUCCCCCCUAAGGAGCAGACUCCGGGUUGGAGUCCCGUACGGAACG [U13A A21U C22G U32C A42C G48C C55G],≤ 0.5
16,GUUCCGUUGGCGAAAUGGUAACGCGUCUCCCUCCUAAGGAGAAGCCUGCGGGUUCGAGUCCCGUACGGAACG [U13A A45C],0.902
17,GUUCCGUUGGCGAAAUGGUAACGCGUGUCCCUCCUAAGGAGUAGACUGCGGGUUCGAGUCCCGUACGGUACG [U13A C27G A42U A69U],0.687
18,GUUCCGUUGGCGAAAUGGUAACGCGUCUCCCUCCUAAGGUGAAGACUGCGGUUUGGAGUCCCGUACGGAACG [U13A A40U G52U C55G],≤ 0.5
